This passage reports Activity results from ChEMBL document CHEMBL3739347, “Tubulin modulating antifungal and antiproliferative pyrazinone derivatives” (Bioorg Med Chem, 2016).

What all share (format): functional
The test system of assay [1] is Puccinia triticina. Put plainly: Antifungal activity against Puccinia recondita f. sp. tritici infected in wheat seedlings at 200 ppm relative to control. The gist of the method: (§1)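 Test suspension sprayed to run-off on Stevens wheat seedlings. Next day inoculated with a Puccinia recondita f. sp. tritici spore suspension. Held 24 h in a saturated atmosphere at 20 °C, then 7 days in a 20 °C growth chamber before disease rating. Rates in ppm. Given as percent control versus untreated control plants.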

For assay [2], the system named is Puccinia triticina. Put plainly: Antifungal activity against Puccinia recondita f. sp. tritici infected in wheat seedlings at 40 ppm relative to control. The procedure, abridged:
as §1

Assay [3] concerns Botrytis cinerea. Put plainly: Antifungal activity against Botryotinia fuckeliana infected in orange pixie tomato seedlings at 40 ppm relative to control. The procedure, abridged:
(§2)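 Orange Pixie tomato seedlings sprayed to run-off with test suspension, then inoculated next day with a Botryotinia fuckeliana spore suspension. Kept saturated at 20 °C for 48 h, then 1 more day at 24 °C in a growth chamber before rating. Rates in ppm. Expressed as percent control relative to untreated control plants.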

The test system of assay [4] is Botrytis cinerea. Kind of assay: Antifungal activity against Botryotinia fuckeliana infected in orange pixie tomato seedlings at 200 ppm relative to control. The gist of the method: as §2
Assay [5] relates to Parastagonospora nodorum. Put plainly: Antifungal activity against Stagonospora nodorum infected in wheat seedlings at 200 ppm relative to control. The gist of the method:
(§3)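 Wheat seedlings, treated the day before, inoculated with a Stagonospora nodorum spore suspension. Held in a saturated atmosphere at 20 °C for 48 h, then 5 days in a growth chamber at 22 °C, then disease rated. Rates in ppm. Scored as percent control relative to untreated control plants.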

Assay [6] relates to Parastagonospora nodorum. Put plainly: Antifungal activity against Stagonospora nodorum infected in wheat seedlings at 40 ppm relative to control. The procedure, abridged: as §3
The test system of assay [7] is Botrytis cinerea. Put plainly: Antifungal activity against Botryotinia fuckeliana infected in orange pixie tomato seedlings at 10 ppm relative to control. The gist of the method:
as §2

In assay [8] the test system is Puccinia triticina. Put plainly: Antifungal activity against Puccinia recondita f. sp. tritici infected in wheat seedlings at 10 ppm relative to control. The procedure, abridged:
as §1

The subject of assay [9] is Parastagonospora nodorum. Kind of assay: Antifungal activity against Stagonospora nodorum infected in wheat seedlings at 10 ppm relative to control. The procedure, abridged:
as §3

Assay [10] deals with Parastagonospora nodorum. Kind of assay: Antifungal activity against Stagonospora nodorum infected in wheat seedlings at 2 ppm relative to control. The procedure, abridged:
as §3

For assay [11], the system named is Puccinia triticina. Put plainly: Antifungal activity against Puccinia recondita f. sp. tritici infected in wheat seedlings at 2 ppm relative to control. The procedure, abridged: as §1
The test system of assay [12] is Botrytis cinerea. Kind of assay: Antifungal activity against Botryotinia fuckeliana infected in orange pixie tomato seedlings at 2 ppm relative to control. The procedure, abridged:
as §2

For `CC(C)Cn1c(C2CC2)c(Cl)nc(-n2cccn2)c1=O`, the Activity with Puccinia triticina [1], with Puccinia triticina [2], in the assay with Botrytis cinerea [3], with Botrytis cinerea [4], in the assay on Parastagonospora nodorum [5] and with Parastagonospora nodorum [6] was 0% each time.

Take `O=c1c(-n2cccn2)nc(Cl)c(-c2c(F)cc(F)cc2F)n1C1CCCCC1`: the Activity came out at 99% in the assay on Puccinia triticina [1]; 99% in the assay with Botrytis cinerea [7]; 97% in the assay on Puccinia triticina [2]; 89% in the assay on Puccinia triticina [8]; 99% with Botrytis cinerea [3]; 99% in the assay with Botrytis cinerea [4]. Also, the Activity in the assay with Parastagonospora nodorum [5] worked out at 100%; in the assay with Parastagonospora nodorum [6], 99%; with Parastagonospora nodorum [9], 73%.

For `CC(C)Cn1c(-c2c(F)cccc2F)c(Cl)nc(-c2cnccn2)c1=O`, the Activity in the assay with Puccinia triticina [1] worked out at 99%; in the assay on Botrytis cinerea [7], 83%; with Puccinia triticina [2], 89%; with Puccinia triticina [8] it was 0%; in the assay with Botrytis cinerea [3], 98%; in the assay with Botrytis cinerea [4], 98%. The figures for the Activity with Parastagonospora nodorum [5], in the assay with Parastagonospora nodorum [6] and with Parastagonospora nodorum [9] were 98%, 0% and 0%, respectively.

On to `CC(C)Cn1c(-c2c(F)cccc2F)c(Cl)nc(-c2cn(C)cn2)c1=O`, for which the Activity came to 99% in the assay with Puccinia triticina [1]; 0% in the assay on Botrytis cinerea [7]; 0% with Parastagonospora nodorum [10]; 0% in the assay with Puccinia triticina [11]; 97% with Puccinia triticina [2]; 0% in the assay with Botrytis cinerea [12]. The Activity in the assay on Puccinia triticina [8] is recorded as 0%; in the assay on Botrytis cinerea [3], 99%; in the assay with Botrytis cinerea [4], 100%; in the assay with Parastagonospora nodorum [5], 97%; in the assay on Parastagonospora nodorum [6], 67%; with Parastagonospora nodorum [9], 0%.

For `CC(C)Cn1c(-c2c(F)cccc2F)c(Br)nc(-n2cccn2)c1=O`, the Activity with Puccinia triticina [1] is listed as 100%; in the assay with Botrytis cinerea [7] it was 99%; in the assay on Puccinia triticina [2], 99%; in the assay with Puccinia triticina [8], 88%; in the assay with Botrytis cinerea [3] it was 100%; with Botrytis cinerea [4] it was 100%. Moreover, the Activity is given as 100% in the assay on Parastagonospora nodorum [5], 100% with Parastagonospora nodorum [6] and 86% with Parastagonospora nodorum [9].

With `CC(C)Cn1c(-c2c(F)cccc2F)c(Cl)nc(-c2ccccn2)c1=O`, the Activity stood at 99% with Puccinia triticina [1]; 85% in the assay with Puccinia triticina [2]; 99% in the assay with Botrytis cinerea [3]; 100% in the assay with Botrytis cinerea [4]; 99% in the assay on Parastagonospora nodorum [5]; 0% in the assay on Parastagonospora nodorum [6].

With `CC[C@H](C)Cn1c(-c2c(F)cccc2F)c(Cl)nc(-n2nccn2)c1=O`, the Activity came to 86% in the assay with Puccinia triticina [1]; 19% with Puccinia triticina [2]; 0% in the assay with Botrytis cinerea [3]; 97% in the assay on Botrytis cinerea [4]; 0% in the assay with Parastagonospora nodorum [5]; 0% in the assay on Parastagonospora nodorum [6].

Take `CC[C@H](C)Cn1c(-c2c(F)cccc2F)c(Cl)nc(C#N)c1=O`: the Activity with Puccinia triticina [1] was 96%; in the assay on Puccinia triticina [2], 74%; in the assay on Botrytis cinerea [3], 99%; in the assay on Botrytis cinerea [4], 99%; in the assay with Parastagonospora nodorum [5] it was 0%; in the assay with Parastagonospora nodorum [6] it was 0%.

As to `CCC(C)Cn1c(-c2c(F)cc(F)cc2F)c(Cl)nc(-n2cccn2)c1=O` (stereo not drawn), the Activity in the assay on Puccinia triticina [1] was 100%; with Botrytis cinerea [7] it was 100%; in the assay with Parastagonospora nodorum [10], 0%; in the assay on Puccinia triticina [11], 89%; in the assay with Puccinia triticina [2] it was 100%; with Botrytis cinerea [12], 100%. For the same compound, the Activity was 100% in the assay with Puccinia triticina [8]; 100% with Botrytis cinerea [3]; 100% in the assay on Botrytis cinerea [4]; 100% in the assay with Parastagonospora nodorum [5]; 100% in the assay with Parastagonospora nodorum [6]; 98% with Parastagonospora nodorum [9].

On to `CC(C)Cn1c(C2CCCC2)c(Cl)nc(-n2cccn2)c1=O`, for which the Activity in the assay on Puccinia triticina [1] came to 100%; in the assay with Puccinia triticina [2] it was 91%; in the assay with Botrytis cinerea [3], 99%; in the assay on Botrytis cinerea [4] it was 100%; in the assay with Parastagonospora nodorum [5] it was 0%; with Parastagonospora nodorum [6], 0%.

For `CC[C@H](C)Cn1c(-c2c(F)cccc2F)c(Cl)nc(-n2nc(C)cc2C)c1=O`, the Activity in the assay on Puccinia triticina [1] came to 73%; with Botrytis cinerea [7], 0%; in the assay on Puccinia triticina [2], 22%; with Puccinia triticina [8] it was 0%; in the assay on Botrytis cinerea [3] it was 0%; in the assay with Botrytis cinerea [4], 0%. For the same compound, the Activity in the assay on Parastagonospora nodorum [5], in the assay on Parastagonospora nodorum [6] and in the assay with Parastagonospora nodorum [9] was 0% in each case.

On to `CC(C)Cn1c(C(C)C)c(Cl)nc(-n2cccn2)c1=O`, for which the Activity is reported as 98% in the assay with Puccinia triticina [1]; 18% in the assay on Puccinia triticina [2]; 99% in the assay on Botrytis cinerea [3]; 99% in the assay with Botrytis cinerea [4]; 0% in the assay with Parastagonospora nodorum [5]; 0% with Parastagonospora nodorum [6].

Take `CC(=O)Nc1nc(Cl)c(-c2c(F)cccc2F)n(CC(C)C)c1=O`: the Activity with Puccinia triticina [1] was 99%; in the assay with Botrytis cinerea [7], 15%; in the assay on Puccinia triticina [2] it was 90%; in the assay with Puccinia triticina [8], 0%; with Botrytis cinerea [3], 92%; with Botrytis cinerea [4], 99%. Further, the Activity with Parastagonospora nodorum [5], in the assay with Parastagonospora nodorum [6] and with Parastagonospora nodorum [9] was 0% throughout.

With `CC[C@H](C)Cn1c(-c2c(F)cccc2F)c(Cl)nc(-n2ccnc2)c1=O`, the Activity in the assay with Puccinia triticina [1], with Botrytis cinerea [7], in the assay on Puccinia triticina [2], with Puccinia triticina [8], in the assay with Botrytis cinerea [3] and with Botrytis cinerea [4] was 0% in each case. In addition, the Activity in the assay with Parastagonospora nodorum [5], in the assay on Parastagonospora nodorum [6] and in the assay with Parastagonospora nodorum [9] was 0% throughout.

Take `CC[C@H](C)Cn1c(-c2c(F)cccc2F)c(Cl)nc(-n2ccnn2)c1=O`: the Activity in the assay with Puccinia triticina [1] was determined as 73%; in the assay with Botrytis cinerea [7] it was 33%; in the assay with Puccinia triticina [2], 67%; in the assay with Puccinia triticina [8], 67%; with Botrytis cinerea [3], 81%; with Botrytis cinerea [4], 98%. For the same compound, the Activity in the assay with Parastagonospora nodorum [5] was 73%; in the assay with Parastagonospora nodorum [6], 0%; in the assay on Parastagonospora nodorum [9], 0%.

As to `CC(C)Cn1c(-c2c(F)cccc2F)c(Cl)nc(-c2nccn2C)c1=O`, the Activity in the assay on Puccinia triticina [1], with Botrytis cinerea [7], with Puccinia triticina [2], in the assay with Puccinia triticina [8], with Botrytis cinerea [3] and in the assay on Botrytis cinerea [4] was 0% throughout. The Activity in the assay on Parastagonospora nodorum [5], in the assay on Parastagonospora nodorum [6] and in the assay with Parastagonospora nodorum [9] was 0% throughout.

Take `CC(C)Cn1c(C(C)(C)C)c(Cl)nc(-n2cccn2)c1=O`: the Activity with Puccinia triticina [1], in the assay on Puccinia triticina [2], with Botrytis cinerea [3], in the assay on Botrytis cinerea [4], with Parastagonospora nodorum [5] and in the assay on Parastagonospora nodorum [6] was 0% in each case.
